In article PMC3346673 (Toxicological and environmental chemistry, 2012):
“And” between values parts separate entries of the source, which are not always exact repeats. Equal entries are not always repeated. Where two headings read alike, the source gives them in different places.

Assays:
rats = assay: Oral up/down LD-50 determination, gavage in corn oil; type: in vivo, rat (Wistar)
Outline: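 Up/down design in 3 female Wistar rats (206–208 g). Test compound was suspended in corn oil and given by gavage, three times daily to reach the top level. Testing stopped at 5 g kg−1 body weight.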

Endotoxin activity = conditions: 1 mg mL^−1, tested undiluted to 1:512 dilution
[1] = system: Salmonella typhimurium strains TA1537, TA98, TA100, and TA1535; assay: Ames test for mutagenic activity; type: cell-based; conditions: reversion of mutations in the histidine operon
[2] = system: Escherichia coli strain WP2 uvrA; assay: Ames test for mutagenic activity; type: cell-based; conditions: reversion of mutations in the tryptophan operon
[3] = Oxygen radical absorbance capacity; conditions: Trolox equivalency
[4] = Metabolic profiling with human liver microsomes; type: in vitro ADME; conditions: incubation with human liver microsomes, MS identification
Outline: (§1)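 Test compound incubated with human or rat liver microsomes. Products separated by HPLC and identified by electrospray MS and MS:MS, using information-dependent acquisition on the parent ion, enhanced product ion scans, and linear ion trap scanning of trapped fragments.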

[5] = Metabolic profiling with rat liver microsomes; type: in vitro ADME; conditions: incubation with rat liver microsomes, MS identification
Outline: as §1

[6] = Plasma clearance after intravenous dosing; type: in vivo, rat (Sprague-Dawley)
Outline: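 Male Sprague-Dawley rats received 1 mg kg−1 test compound intravenously. Plasma levels were measured by the biodistribution LC-MS:MS method: heparinised, chilled plasma, DTT reduction, then reversed-phase ammonium formate/acetonitrile gradient with ESI MRM detection.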

[7] = Biodistribution of NBMI in plasma and tissues after oral gavage; type: in vivo, rat (Sprague Dawley); conditions: for concentration at 1 h / concentration at 2 h / concentration at 8 h / concentration at 24 h: male, Sprague Dawley, rat, 100 mg kg^−1
Outline: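 Twelve-hour-fasted male Sprague-Dawley rats were gavaged with 100 mg kg−1 test compound in corn oil, three per time point. Jugular-cannula blood was taken at 1, 2, 8 and 24 h into heparin and spun at 4°C; tissues were excised and weighed. Samples were DTT-reduced, then analysed by LC-MS:MS: Synergi Polar RP column, ammonium formate pH 3.5/acetonitrile gradient, ESI MRM.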

rats injected with HgCl2 = type: in vivo, rat (Harlan Sprague-Dawley); conditions: for mercury concentration in feces / mercury concentration in urine: 5 day collection, mean ± SEM
Outline: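 Mature male Harlan Sprague-Dawley rats (389–397 g), four groups of six, housed in pairs. HgCl2 was given sc at 4.06 mg kg−1 in saline under brief isoflurane. Test compound (42.3 mg kg−1, DMSO plus PBS) was given sc 20–30 min later. Non-recipients got saline, so each rat had two injections. Rats were weighed before treatment and before day-6 sacrifice; organs were blotted and weighed. Behaviour was recorded.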

[8] = system: rats injected with lethal doses of mercury chloride; assay: Survival of young rats after lethal doses of mercury chloride; type: in vivo, rat (Sprague-Dawley)
Outline: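 Thirty-six young male Sprague-Dawley rats (225–245 g) were split into three groups of 12. They received HgCl2 sc under the right abdominal skin at 1.0, 2.0 or 14 mg kg−1. Six per group then got test compound sc on the left side 20–25 min later in isotonic 25% DMSO:75% PBS: 528 micromoles for the two lower doses, 880 micromoles for the top dose.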

[9] = system: aortic endothelial membranes in culture; conditions: aortic endothelial membranes in culture ref Secor et al. 2011; cited from earlier work
[10] = iv 1 mg kg^−1, individual rats 1-3
[11] = iv 1 mg kg^−1, plasma, individual rats 1-3
[12] = Group 2 NBMI only, sc 42.3 mg kg^−1, mean ± St Dev
[13] = Group 4 HgCl2 (4.06 mg kg^−1 sc) + NBMI (42.3 mg kg^−1 sc), mean ± St Dev

O=C(NCCS)c1cccc(C(=O)NCCS)c1 [NBMI, N,N′-bis(2-mercaptoethyl)isophthalamide]
LD-50 (rats; oral gavage in corn oil, female Wistar rats): > 5 g kg^−1 body weight | signs of toxicity in LD-50 study (rats; up to 5 g NBMI kg^−1 body weight, gavaged 3 times daily): no death or other signs of toxicity with the exception of some diarrhea | endotoxin content (Endotoxin activity): less than one | mutagenicity, Ames analysis [1]: non-mutagenic | mutagenicity, Ames analysis [2]: non-mutagenic | ORAC score [3]: 199,000 Trolox units 100g^−1 | metabolites detected [4]: only two NBMI modified structures | metabolites detected [5]: only two NBMI modified structures | clearance relative to liver blood flow of a typical rat (3.3 L hr^−1 kg^−1) ([6]; iv 1 mg kg^−1): approximately 30% | Plasma concentration ([6]; iv 1 mg kg^−1, 0.083 hr, individual rats 1-3): 535 ng/mL and 423 ng/mL | Plasma concentration ([6]; iv 1 mg kg^−1, 0.25 hr, individual rats 1-3): 320 ng/mL and 254 ng/mL | Plasma concentration ([6]; iv 1 mg kg^−1, 0.5 hr, individual rats 1-3): 228 ng/mL and 203 ng/mL | Plasma concentration ([6]; iv 1 mg kg^−1, 1 hr, individual rats 1-3): 155 ng/mL and 124 ng/mL | Plasma concentration ([6]; iv 1 mg kg^−1, 3 hr, individual rats 1-3): 84.1 ng/mL and 63.1 ng/mL | Plasma concentration ([6]; iv 1 mg kg^−1, 6 hr, individual rats 1-3): 32.7 ng/mL and 28.9 ng/mL | Plasma concentration ([6]; iv 1 mg kg^−1, 24 hr, individual rats 1-3): 6.6 ng/mL and 8.84 ng/mL and 3.7 ng/mL | Co, maximum plasma concentration extrapolated to t=0 [6, 10]: 633 ng/mL and 691 ng/mL and 545 ng/mL | Vss, steady state volume of distribution [6, 10]: 7.2 L/kg and 7.3 L/kg | Co, maximum plasma concentration extrapolated to t=0 ([6]; iv 1 mg kg^−1, mean): 623 ng/mL | CL, clearance [6, 11]: 15.2 mL/min/kg and 21 mL/min/kg | t1/2, half-life [6, 11]: 7.28 h and 5.42 h | concentration at 24 hr ([6]; male, Sprague-Dawley, rat, plasma, iv, 1 mg kg^−1, Plasma concentration, iv 1 mg kg^−1, 24 hr, mean): 6.38 ng/mL | clearance ([6]; male, Sprague-Dawley, rat, plasma, iv, 1 mg/kg, CL, clearance, iv 1 mg kg^−1, plasma, mean): 16.8 mL/min/kg | Vd ([6]; male, Sprague-Dawley, rat, plasma, iv, 1 mg/kg, Vss, steady state volume of distribution, iv 1 mg kg^−1, mean): 6.7 L/kg | half-life ([6]; male, Sprague-Dawley, rat, plasma, iv, 1 mg/kg, t1/2, half-life, iv 1 mg kg^−1, plasma, mean): 6.18 h | concentration at 1 h ([7]; bone marrow, po): 12.5 ± 7.4 ng/g | concentration at 2 h ([7]; bone marrow, po): 65.7 ± 51.6 ng/g | concentration at 8 h ([7]; bone marrow, po): 6.88 ± 0.62 ng/g | concentration at 24 h ([7]; bone marrow, po): 3.76 ± 0.77 ng/g | concentration at 1 h ([7]; brain, po): 6.1 ± 2.6 ng/g | concentration at 2 h ([7]; brain, po): 51.8 ± 43.9 ng/g | concentration at 8 h ([7]; brain, po): 2.57 ± 0.34 ng/g | concentration at 24 h ([7]; brain, po): 2.09 ± 0.41 ng/g | concentration at 1 h ([7]; kidney, po): 61.3 ± 42.7 ng/g | concentration at 2 h ([7]; kidney, po): 145 ± 89.9 ng/g | concentration at 8 h ([7]; kidney, po): 45.1 ± 3.4 ng/g | concentration at 24 h ([7]; kidney, po): 36.9 ± 3.7 ng/g | concentration at 1 h ([7]; liver, po): 165 ± 144 ng/g | concentration at 2 h ([7]; liver, po): 272 ± 274 ng/g | concentration at 8 h ([7]; liver, po): 23.3 ± 2.2 ng/g | concentration at 24 h ([7]; liver, po): 14.2 ± 2.3 ng/g | concentration at 1 h ([7]; plasma, po): 588 ± 90 ng/mL | concentration at 2 h ([7]; plasma, po): 883 ± 216 ng/mL | concentration at 8 h ([7]; plasma, po): 391 ± 14 ng/mL | concentration at 24 h ([7]; plasma, po): 118 ± 29 ng/mL | concentration at 1 h ([7]; small intestine, po): 7430 ± 3200 ng/g | concentration at 2 h ([7]; small intestine, po): 8530 ± 5320 ng/g | concentration at 8 h ([7]; small intestine, po): 1560 ± 826 ng/g | concentration at 24 h ([7]; small intestine, po): 1040 ± 396 ng/g | concentration at 1 h ([7]; spleen, po): 12.1 ± 5.2 ng/g | concentration at 2 h ([7]; spleen, po): 153 ± 129 ng/g | concentration at 8 h ([7]; spleen, po): 16.8 ± 1.5 ng/g | concentration at 24 h ([7]; spleen, po): 12.7 ± 2.7 ng/g | concentration at 1 h ([7]; subcutaneous fat, oral): 420 ± 419 ng/g | concentration at 2 h ([7]; subcutaneous fat, oral): 683 ± 531 ng/g | concentration at 8 h ([7]; subcutaneous fat, oral): 17.3 ± 7.4 ng/g | concentration at 24 h ([7]; subcutaneous fat, oral): 7 ± 0.7 ng/g | clearance from the body from peak values within 24 hours of ingestion ([7]; oral gavage): about 90% | time of highest concentration in plasma and all tissues ([7]; post ingestion, oral gavage): 2 h | Body Mass Post Treatment (rats injected with HgCl2; [12]): 374.4 ± 27.7 g | Organ Mass Brain (Post Treatment) (rats injected with HgCl2; [12]): 1.85 ± 0.04 g | Organ Mass Kidney (Post Treatment) (rats injected with HgCl2; [12]): 2.80 ± 0.56 g | Organ Mass Liver (Post Treatment) (rats injected with HgCl2; [12]): 11.7 ± 1.8 g | clinically observed toxic effects (rats injected with HgCl2; Group 4 Hg + NBMI versus Hg Only): exhibited no signs of discomfort | Body Mass Post Treatment (rats injected with HgCl2; [13]): 356.9 ± 46.8 g | Organ Mass Brain (Post Treatment) (rats injected with HgCl2; [13]): 1.88 ± 0.10 g | Organ Mass Kidney (Post Treatment) (rats injected with HgCl2; [13]): 3.88 ± 0.69 g | Organ Mass Liver (Post Treatment) (rats injected with HgCl2; [13]): 11.0 ± 2.1 g | mercury concentration in feces (rats injected with HgCl2; Hg and NBMI group): 23447±4877 Ppb | mercury concentration in urine (rats injected with HgCl2; Hg and NBMI group): 242±52.7 Ppb | mercury concentration in feces (rats injected with HgCl2; NBMI Only group): 110±30 Ppb | mercury concentration in urine (rats injected with HgCl2; NBMI Only group): 0.30±0.1 Ppb | effect on organ mercury levels (rats injected with HgCl2; single sc dose of NBMI, organs 5-6 days after injection): did not reduce the mercury levels in the organs | PERCENT SURVIVAL ([8]; HgCl2 1 mg kg^−1 sc, NBMI 528 micromoles (150 mg) kg^−1 sc, 0 hrs): 100% | PERCENT SURVIVAL ([8]; HgCl2 1 mg kg^−1 sc, NBMI 528 micromoles (150 mg) kg^−1 sc, 6 hrs): 100% | PERCENT SURVIVAL ([8]; HgCl2 1 mg kg^−1 sc, NBMI 528 micromoles (150 mg) kg^−1 sc, 12 hrs): 100% | PERCENT SURVIVAL ([8]; HgCl2 1 mg kg^−1 sc, NBMI 528 micromoles (150 mg) kg^−1 sc, 24 hrs): 100% | PERCENT SURVIVAL ([8]; HgCl2 1 mg kg^−1 sc, NBMI 528 micromoles (150 mg) kg^−1 sc, 48 hrs): 100% | PERCENT SURVIVAL ([8]; HgCl2 1 mg kg^−1 sc, NBMI 528 micromoles (150 mg) kg^−1 sc, 72 hrs): 100% | PERCENT SURVIVAL ([8]; HgCl2 2 mg kg^−1 sc, NBMI 528 micromoles (150 mg) kg^−1 sc, 0 hrs): 100% | PERCENT SURVIVAL ([8]; HgCl2 2 mg kg^−1 sc, NBMI 528 micromoles (150 mg) kg^−1 sc, 6 hrs): 100% | PERCENT SURVIVAL ([8]; HgCl2 2 mg kg^−1 sc, NBMI 528 micromoles (150 mg) kg^−1 sc, 12 hrs): 100% | PERCENT SURVIVAL ([8]; HgCl2 2 mg kg^−1 sc, NBMI 528 micromoles (150 mg) kg^−1 sc, 24 hrs): 100% | PERCENT SURVIVAL ([8]; HgCl2 2 mg kg^−1 sc, NBMI 528 micromoles (150 mg) kg^−1 sc, 48 hrs): 100% | PERCENT SURVIVAL ([8]; HgCl2 2 mg kg^−1 sc, NBMI 528 micromoles (150 mg) kg^−1 sc, 72 hrs): 100% | PERCENT SURVIVAL ([8]; HgCl2 14 mg kg^−1 sc, NBMI 880 micromoles (250 mg) kg^−1 sc, 0 hrs): 100% | PERCENT SURVIVAL ([8]; HgCl2 14 mg kg^−1 sc, NBMI 880 micromoles (250 mg) kg^−1 sc, 6 hrs): 100% | PERCENT SURVIVAL ([8]; HgCl2 14 mg kg^−1 sc, NBMI 880 micromoles (250 mg) kg^−1 sc, 12 hrs): 100% | PERCENT SURVIVAL ([8]; HgCl2 14 mg kg^−1 sc, NBMI 880 micromoles (250 mg) kg^−1 sc, 24 hrs): 100% | PERCENT SURVIVAL ([8]; HgCl2 14 mg kg^−1 sc, NBMI 880 micromoles (250 mg) kg^−1 sc, 48 hrs): 67% | PERCENT SURVIVAL ([8]; HgCl2 14 mg kg^−1 sc, NBMI 880 micromoles (250 mg) kg^−1 sc, 72 hrs): 67% | condition of the surviving rats on long term observation ([8]; surviving 16 rats from all groups observed for three months): No adverse effects were noted | prevention of damage induced by mercury exposure [9]: very effective prevention of the damage induced by mercury exposure | toxicity on membrane integrity [9]: no toxicity on membrane integrity
